According to ChEMBL document CHEMBL1148911, “Ardisinones A-E, novel diarylundecanones from Ardisia arborescens” (J Nat Prod, 2004):
Active and inactive are the calls of the source.

Key:
Assay type in all cases: functional, organism-based
[1] = test system: Escherichia coli; assay: Antibacterial activity against Escherichia coli after 24 hrs by disk diffusion assay
Outline: (§1)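 Agar disk diffusion. Each organism was grown on agar medium, and plates were inoculated by spreading a spore or cell suspension evenly over the agar surface to give confluent growth. Compound-loaded disks were applied, and the zone of inhibition around each disk was measured at 24 and 48 h.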

[2] = test system: Staphylococcus aureus; assay: Antibacterial activity against Staphylococcus aureus after 24 hrs by disk diffusion assay; outline: as §1
[3] = test system: Bacillus subtilis; assay: Antibacterial activity against Bacillus subtilis after 24 hrs by disk diffusion assay; outline: as §1
[4] = test system: Mycolicibacterium smegmatis; assay: Antibacterial activity against Mycobacterium smegmatis after 24 hrs by disk diffusion assay; outline: as §1
[5] = test system: Candida albicans; assay: Antibacterial activity against Candida albicans after 48 hrs by disk diffusion assay; outline: as §1
[6] = test system: Aspergillus niger; assay: Antibacterial activity against Aspergillus niger after 48 hrs by disk diffusion assay; outline: as §1

Measured: Activity

COc1cc(O)c(C(=O)CCCCCCCCCCc2c(O)cccc2O)c(O)c1
inactive: [1] | [2] | [3] | [4] | [5] | [6]

COc1cc(O)c(C(=O)CCCCCCCCCCc2c(O)cccc2OC(C)=O)c(O)c1
inactive: [1] | [2] | [3] | [4] | [5] | [6]
